Measurements published in the EternaBench riboswitch data.

System: MS2 coat protein
Test: apparent Kd, MS2 coat protein; higher = weaker binding; RNA-MaP array; FMN 200 µM where present
Procedure, shortened: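 The apparent Kd is the median of filtered binding-curve fits, one per cluster, to green signal normalised to red-channel RNA signal and control-cluster median Fmax. The clusters were on Illumina sequencing chips, and stalled E. coli RNA polymerase had transcribed the designs on them. Titration used SNAP-549-labelled MS2 coat protein from 0.7 or 1.5 nM, doubling to 3 µM, without and then with constant ligand, in 100 mM Tris-HCl pH 7.5, 80 mM KCl, 4 mM MgCl2, BSA, DTT, yeast tRNA and Tween-20.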

[1] = designed as: ON switch for flavin mononucleotide, no ligand
[2] = ligand present: flavin mononucleotide, designed as: ON switch for flavin mononucleotide
[3] = designed as: OFF switch for flavin mononucleotide, no ligand
[4] = ligand present: flavin mononucleotide, designed as: OFF switch for flavin mononucleotide

Row | Sequence | apparent Kd [1] [µM] | apparent Kd [2] [µM] | apparent Kd [3] [µM] | apparent Kd [4] [µM]
1 | UUGGACGUUGUAGGAUAUGUAGGAUAUUCCUACAUGAGGAUCACCCAUGUUGACAUGGAAGAAGGACAGAAGGACGAUGUCCAU | 0.277 | 0.00532 | – | –
2 | CUUCAGUCAGGAUAUGUUAAUCUCGCCACUCGGCGAACCGGACAGAAGGGACAUGAGGAUCACCCAUGUUAAAA | – | – | 0.0347 | 0.0197
3 | AACAAACAUGAGGAUCACCCAUGUAAGGAUAUACGAAACAAACAAACAAACAAACAAAGUAGAAGGUACAGGAA | – | – | 0.0194 | 0.0183
4 | GCUUUAUUGGUCAGGAUAUACAUUUGUUACUCUUUGUAGAAGGGACAUGAGGAUCACCCAUGUACUUUACAUUC | – | – | 0.016 | 0.0174
5 | GGAGACCUCACAGGAUAUGCUGGACUUUGUCCAGCAGAAGGGUGAAACAUGAGGAUCACCCAUGUUGGUCUCCAAAUAUUUAAU | 0.66 | 0.0541 | – | –
6 | CGAUGAGUAGGAUAUGCGUCGGAUGCAUCUGCAUGUCACUUACAUGAGGAUCACCCAUGUAGAAGGGCUCGUUC | – | – | 0.019 | 0.026
7 | UUAAAUCGAAACAUGAGGAUCACCCAUGUGUUGUGGUUAAUAUAGGAUAUGUGUAUACUUUUAUGACAGAAGGAUGAUGAUACU | 0.0162 | 0.0132 | – | –
8 | GCUCGAUGAGCUGACUACAUGAGGAUCACCCAUGUAGAUGGGCAGGAUAUUUACGUGCUUUAUGUAGAGAAGGGCCCAUCGAGC | 0.324 | 0.114 | – | –
9 | ACUAUACGAGGAUAUACUGACGGGCCUCAGGCAUCCAUCAGACAUGAGGAUCACCCAUGUAGAAGGCGUAUACU | – | – | 0.0561 | 0.158
10 | UUUAUGUCAGGAUAUGAGUCGUAGAACAAUAGUACUACGUCUCAGAAGGGACAUGAGGAUCACCCAUGUGCCUC | – | – | 0.0404 | 0.316
11 | AAAUAGUUAGGAUAUACAUGAGGAUCACCCAUGUGGACUUAUGGCGAUUAAUUUAGUGGUAGAAGGGACUCAAA | – | – | 0.0538 | 0.0514
12 | UAUUAUCACGAAGGAUAUGCUUACAUGAGGAUCACCCAUGUAUGUAUAUUGAUCCAGCGUUUUGAGCAGAAGGUCGUGAGUAAA | – | – | 0.0201 | 0.0743
13 | GAUUGACAUGAGGAUCACCCAUGUGAGGAUAUCGGCCGGACCUUGUUAGCUUCCAUCGCGAGAAGGUACAUAGG | – | – | 0.0189 | 0.0184
14 | UUAUAAAGAGUGAGGAUAUGCUGGUCCUUGGAUCAGCAGAAGGCACAUGAGGAUCACCCAUGUAAAAUAAUAUU | – | – | 0.0284 | 0.0413
15 | GUUACCGUAGGAUAUACAUGAGGAUCACCCAUGUACUCAGUCGAUGGAUAAGAGUACUGUAGAAGGGCGCCGGC | – | – | 0.14 | 0.15
16 | AGCUGUGGCCGAGGAUAUCAAGAACCAUGGAAAACCAUGGAACCUUGACAUGAGGAUCACCCAUGUGAGAAGGCGGUCUCAGCA | – | – | 0.0144 | 0.0117
17 | GUAGCAUACCGAGGAUAUUCAGGGCGUGGAUAAACAUGAGGAUCACCCAUGUGGCGAAAGCCUAGGGAGAAGGCGGAAUGCUAC | 0.0215 | 0.0163 | – | –
18 | ACAUGAGAGAUAGGAUAUCUUGUACCUACAUGUGACAUGAGGAUCACCCAUGUGGUAAGUAUGAGGGAGAAGGGUCAGAUAUGU | 0.0579 | 0.0559 | – | –
19 | CCAGUGCGGGUGGUAUGGCUAACAUGAGGAUCACCCAUGUUGCAGGAUAUCGGCCAGAUUGGGCGCGAGAAGGGCAACGCUGAA | – | – | 0.0866 | 0.0326

Row | Sequence | apparent Kd [1] [µM] | apparent Kd [2] [µM] | apparent Kd [3] [µM] | apparent Kd [4] [µM]
20 | AGAGACUUGGGAGGAUAUGCCUGAUGGACACGGGCAGAAGGCCCAAACAUGAGGAUCACCCAUGUAUCUAAGCCCUGGAAGGGC | 0.31 | 0.0206 | – | –
21 | AAGUAGACGGUGAGGAUAUAGGUCGAACGACCGAUCUAGAAGGCACAUGAGGAUCACCCAUGUGGGUAACGUCG | – | – | 0.018 | 0.0196
22 | GAAACCUAGUCAGGAUAUCGGGCAAUAAUUGCACGAGAAGGGACAUGAGGAUCACCCAUGUACACCUCUGGUGAGUCUCGCAGG | – | – | 0.0244 | 0.0736
23 | GUGCAUUCGUAGAAGGGUGACAUGAGGAUCACCCAUGUGCGCUGAGCUCAAGAUGCACCAGCGCCACAGGAUAUACGAAGCACC | 0.0543 | 0.084 | – | –
24 | GUCAGGUCGUGAGGAUAUACAACACUGCUUCGGCAGUGUAUUAAGAUCACAUGAGGAUCACCCAUGUAGAAGGCACGAGCUGAU | – | – | 0.0141 | 0.21
25 | GCAGUGCCAGCGGUACUGCCUCUAGCAGAAGGGUGACGAGACAUGAGGAUCACCCAUGUAGAGACACAGGAUAUGCACCAGCUU | 0.142 | 0.00826 | – | –
26 | UGGUCAUGAUCAGGAUAUUAACAUGGGCUACAUUAAGAAGGGAUAGUGAGAUACGAACUGAACGACAUGAGGAUCACCCAUGUA | 0.0448 | 0.0343 | – | –
27 | AAAAAAAAAAACUAGGAUAUUUAACGGACAACAUGAGGAUCACCCAUGUCACAAAAAAAAAUAGUAAAGAAGGAGUAAAAAAAAAA | 0.0327 | 0.0318 | – | –
28 | GCAGGACAUGAGGAUCACCCAUGUUCAAAAUAUUGAGGAUAUGGAUACGGUAUAUCCGAACCAGAAGGCAACCUGC | 0.0205 | 0.0171 | – | –
29 | GCAUUUUAUGCAGGAUAUUGAAUUCGGAUUAAACAAGAAGGGCAUAACAUGAGGAUCACCCAUGUUUUAUAGGUAUCUAUGAAC | – | – | 0.0531 | 0.116
30 | CGAUAGUGUAGUUAUCCGUAGCGAACAUGAGGAUCACCCAUGUAGGAUAUGUUACUAAACUAGUAACAGAAGGGCAUGAGUCUU | – | – | 0.0286 | 0.0756
31 | CCCACGAGCGUAGGAUAUACAUGAGGAUCACCCAUGUAGGCACAAUGUCCCAGCUAGUGACCAGUGUAGAAGGACGUGUCUGGG | – | – | 0.0508 | 0.107
32 | UUUUCUUUUGUGAGGAUAUACUUGUUUUUUUUUUUGUAGAAGGCACAUGAGGAUCACCCAUGUUUUCUUUUCUG | – | – | 0.0171 | 0.0194
33 | AAGUCGAGCGUGAGGAUAUCGUUUGAACGACAGAGCGAGAAGGCACAUGAGGAUCACCCAUGUGAUUAAGCUCG | – | – | 0.0156 | 0.0199
34 | CCGGGUUAUGUUAGGAUAUGUAGGCCGCAACCGGAACAGAAGGGACAUGAGGAUCACCCAUGUGAUAUUCCCGG | – | – | 0.0233 | 0.0307
35 | ACGUAUCAUGUAGGAUAUGGCCCAGGAACUUGGUCAGAAGGACAUGAGGAUCACCCAUGUAGAGUAUGUUAGGAUGACGUAUGC | – | – | 0.0929 | 0.173
36 | CGAUGACUGGUGAGGAUAUCGUGUUCGAAAGAACGUGAGAAGGCACAUGAGGAUCACCCAUGUGAUCCUCAUCG | – | – | 0.0298 | 0.206
37 | UUGUUGUAUGUAGGAUAUGCAUAUUGUUAUUAUGCAGAAGGACAUGAGGAUCACCCAUGUAUAUUAUUAUUAUAUGUUAUAUAU | – | – | 0.0235 | 0.0278
38 | GGAUAGGACAGAGGAUAUACGUGCUAGAGAUACUAGCAAAAUUUCCUCACAUGAGGAUCACCCAUGUAGAAGGCUCUCCUAUCG | – | – | 0.0087 | 0.0315

Row | Sequence | apparent Kd [1] [µM] | apparent Kd [2] [µM] | apparent Kd [3] [µM] | apparent Kd [4] [µM]
39 | GCGUCAGAAUUAAUUGUGACAUACAGAAGGCAAAAGUUAGGAUUAGACAUGAGGAUCACCCAUGUUGAGGAUAUGUAGAGAAUC | – | – | 0.00969 | 0.00852
40 | GUGCUCGUGUGAGGAUAUGCUUCCGUUUCGGCUGCAGAAGGUACUAUUAUACAUGAGGAUCACCCAUGUCUCUUUUCUUCGGUG | 0.0331 | 0.0337 | – | –
41 | UGGUACUAGGGAGGAUAUGAGAAGAUACAUGAGGAUCACCCAUGUUUAAGAAUGCCGAGAGGCAACUAGAAGGCCCUAGUACCU | 0.00785 | 0.00523 | – | –
42 | GGAUGAGAAACUCAUCCAUAACGAACAUGAGGAUCACCCAUGUAGGAUAUGCUACUCAAAGAGUAGCAGAAGGACAUGUGUCUU | – | – | 0.0296 | 0.144
43 | AGUUGUUCAGGAUAUGGUGUGUUAUACAUGAGGAUCACCCAUGUGGGUCCUGGUUUGGCCUCAGAAGGGAAUGUUG | – | – | 0.636 | 0.518
44 | CAACCGUUGCAGAAGGUUAAAUAAAUCAACUUAUGGACAACAUGAGGAUCACCCAUGUUUUUGUUGAAGGAUAUGCAAGGGUUG | – | – | 0.00625 | 0.00585
45 | CCUCCACAUGAGGAUCACCCAUGUCAGGAUAUCGUGUGUUUUUUUUCGGCCGCGCGUGCGAGAAGGGACGUCUU | – | – | 0.0195 | 0.0198
46 | GGAGGACAUGAGGAUCACCCAUGUGGAUGGGCGCUAGGAUAUGCGAGAGGAUGGAGAGAAGCAGAAGGAGUGGGUU | 0.15 | 0.107 | – | –
47 | UCUCGACAUGAGGAUCACCCAUGUCAGGAUAUUGUGUUUUGGGUUUUUUACCUUUUGGCAAGAAGGGAUGUGUG | – | – | 0.023 | 0.0221
48 | ACGCGUUGGGAGAAGGUACUUUAAUUAGGUUACACAUGAGGAUCACCCAUGUAAGGAUAUCCCAUCGUGUAAUAUUAUACAGCA | – | – | 0.00806 | 0.00739
49 | GCCAACUUAUGAGGAUAUGGCACCUUAUUGGUGCCAGAAGGCAUGUGUAUUCACAUGAGGAUCACCCAUGUAUUAUAGUUGGCA | 0.498 | 0.0481 | – | –
50 | UGUAUGGACAGAGGAUAUACGUGCUAGAGAUACUAGCAAAUAAUCCUUACAUGAGGAUCACCCAUGUAGAAGGCUGUCCAUACU | – | – | 0.0201 | 0.0465
51 | ACAUGAUAUGUAGGAUAUCACAUUAAUUGUUUUAUAAUUGUAUUUUGGAUUUGAGAAGGACAUUUACAUGAGGAUCACCCAUGU | – | – | 0.0156 | 0.0123
52 | UUCAUGUGAGGAUAUAGUACUCUUUCUAUUAUUAUUGAGUAUUAGAAGGCACAUGAGGAUCACCCAUGUAGUAC | – | – | 0.0307 | 0.0164
53 | AAGAAACAUGAGGAUCACCCAUGUGAGGAUAUGAAAAAGAAAAGAAAAGAAAGAAGAAUCAGAAGGCACAAAGC | – | – | 0.026 | 0.0327
54 | CCGAUAAAUGGAGGAUAUGGAGCCUUAUUGGCUCCAGAAGGCUAAUAACAUGAGGAUCACCCAUGUCGGCGGUCUAAUGACCGA | 0.0813 | 0.033 | – | –
55 | GUGUAGAUAGGAUAUGCUUUGAGCUUAUGAGAGUAUGCUCGACAUGAGGAUCACCCAUGUAGAAGGGUUUACAC | – | – | – | 0.0525
56 | AAGAGUGCAGGAUAUACUUGUUAGGACGGUUGGAUGAUUUGACAUGAGGAUCACCCAUGUAGAAGGGCAGAGAG | – | – | 0.155 | 0.129
